This note sets out measurements from ChEMBL document CHEMBL1122039, “Design of more potent and selective antagonists of the antidiuretic responses to arginine-vasopressin devoid of antidiuretic agonism” (J Med Chem, 1982).

Numbered stars: 1 amine (or outer) side, 2 acyl side, 3 side chain; on linkers, the order of the positions; unused ones are H or OH. Bridge positions count the residues as written; N and C are the ends. Peptide text beside a SMILES is read from it. X1 = O=C(CC1(S[*:2])CCCCC1)[*:1]

Assay [1] is filed under the species Rattus norvegicus. As to the kind of experiment: Effective dose required for antiantidiuretic activity in rats. It is filed as functional, Urine. Put shortly: (§1)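 Antidiuretic assay in rats under ethanol anesthesia. Antagonist given at two doses, a high and a low one. The USP posterior pituitary standard was injected 20 min later, or 10 min later for non-agonist analogues.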

The species named for assay [2] is Rattus norvegicus. As to the kind of experiment: Effective dose required for anti-oxytocic activity in rat uterus. It is filed as functional.
The species entered for assay [3] is Rattus norvegicus. The experiment in a line: Effective dose required for anti-vasopressor activity in phenoxybenzamine-treated rats under urethane anesthesia. It is filed as functional. The method in brief:
(§2)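 Intravenous vasopressor assay in phenoxybenzamine-treated rats under urethane anesthesia, with the USP posterior pituitary standard as agonist. Antagonist given at a high and a low dose.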

Assay [4] has as its system Rattus norvegicus. As to the kind of experiment: In vivo anti-oxytocic activity in rat uterus. The conditions noted are these: read-out: pA2 (converted). It is filed as functional, organism-based.
Assay [5] is filed under the species Rattus norvegicus. As to the kind of experiment: Antivasopressor activity in rats. It is filed as functional, organism-based. The conditions noted are these: read-out: pA2 (converted). The method in brief:
as §2

Assay [6] is filed under the species Rattus norvegicus. The experiment in a line: In vitro anti-oxytocic activity in rat uterus (no Mg2+). It is filed as functional. Particulars: read-out: pA2 (converted).
For assay [7], the species on record is Rattus norvegicus. The experiment in a line: Antiantidiuretic activity in rats. The conditions noted are these: Urine, read-out: pA2 (converted). It is filed as functional, organism-based. The method in brief: as §1
The species entered for assay [8] is Rattus norvegicus. The experiment in a line: In vitro anti-oxytocic activity in rat uterus (0.5 mM Mg2+). It is filed as functional. Particulars: read-out: pA2 (converted).
Assay [9] can be described thus: Selectivity ratio for antioxyticic potency to antidiuretic potency. It is filed as functional, Urine.
Assay [10] in a line: Selectivity ratio for anti-vasopressor potency to antidiuretic potency. It is filed as functional, Urine.
Assay [11] is described as follows: ED ratio (anti-oxytocic ED/antiantidiuretic ED) of the compound. It is filed as functional, Urine.
A short description of assay [12]: ED ratio (anti-vasopressor ED/antiantidiuretic ED) of the compound. It is filed as functional, Urine.

As for `CC(C)[C@@H]1NC(=O)[C@H](Cc2ccccc2)NC(=O)[C@@H](C(C)C)NC(=O)CC2(CCCCC2)SSC[C@@H](C(=O)N2CCC[C@H]2C(=O)N[C@@H](CCCN=C(N)N)C(=O)NCC(N)=O)NC(=O)[C@H](CC(N)=O)NC1=O`, the Effective dose in the assay listed under Rattus norvegicus [1] was 2.3 nM/kg; in the assay filed under Rattus norvegicus [2] it was 220 nM/kg; in the assay listed under Rattus norvegicus [3] it was 27 nM/kg. Also, the Kb in the assay with Rattus norvegicus [4] was 3240 nM; in the assay listed under Rattus norvegicus [5], 389 nM; in the assay filed under Rattus norvegicus [6] it was 12.6 nM; in the assay listed under Rattus norvegicus [7] it was 33.1 nM; in the assay filed under Rattus norvegicus [8], 129 nM. In addition, the Selectivity in [9] worked out at 31; in assay [10], 92. Moreover, the ED ratio in assay [11] is 96; in assay [12], 12.

With `CC(C)[C@@H]1NC(=O)[C@H](Cc2ccccc2)NC(=O)[C@@H](CCCN=C(N)N)NC(=O)CC2(CCCCC2)SSC[C@@H](C(=O)N2CCC[C@H]2C(=O)N[C@@H](CCCN=C(N)N)C(=O)NCC(N)=O)NC(=O)[C@H](CC(N)=O)NC1=O`, the figures for the Effective dose in the assay listed under Rattus norvegicus [1] and in the assay listed under Rattus norvegicus [3] were more than 90 nM/kg and approximately 260 nM/kg, respectively. Further, the Kb was 3980 nM in the assay listed under Rattus norvegicus [5], more than 10000 nM in the assay listed under Rattus norvegicus [6] and more than 1260 nM in the assay listed under Rattus norvegicus [7].

With `CC[C@@H](C)[C@H]1NC(=O)CC2(CCCCC2)SSC[C@@H](C(=O)N2CCC[C@H]2C(=O)N[C@@H](CCCN=C(N)N)C(=O)NCC(N)=O)NC(=O)[C@H](CC(N)=O)NC(=O)[C@H](C(C)C)NC(=O)[C@H](Cc2ccccc2)NC1=O`, the results for the Effective dose in the assay filed under Rattus norvegicus [1], in the assay filed under Rattus norvegicus [2] and in the assay listed under Rattus norvegicus [3] were 0.7 nM/kg, 44 nM/kg and 8.2 nM/kg, respectively. Also, the Kb in the assay with Rattus norvegicus [4] is 617 nM; in the assay listed under Rattus norvegicus [5] it was 115 nM; in the assay filed under Rattus norvegicus [6] it was 10.5 nM; in the assay filed under Rattus norvegicus [7], 10.5 nM.

Regarding `CC(C)[C@@H]1NC(=O)[C@H](Cc2ccccc2)NC(=O)[C@@H](Cc2ccc(O)cc2)NC(=O)CC2(CCCCC2)SSC[C@@H](C(=O)N2CCC[C@H]2C(=O)N[C@H](CCCN=C(N)N)C(=O)NCC(N)=O)NC(=O)[C@H](CC(N)=O)NC1=O`, the Effective dose was 6.3 nM/kg in the assay listed under Rattus norvegicus [1], 8.1 nM/kg in the assay listed under Rattus norvegicus [2] and 0.6 nM/kg in the assay filed under Rattus norvegicus [3]. In addition, the Kb in the assay with Rattus norvegicus [4] is 117 nM; in the assay listed under Rattus norvegicus [5], 8.91 nM; in the assay listed under Rattus norvegicus [6], 10.2 nM; in the assay listed under Rattus norvegicus [7], 93.3 nM; in the assay filed under Rattus norvegicus [8], 16.6 nM.

As for `CC(C)[C@@H]1NC(=O)[C@H](Cc2ccccc2)NC(=O)[C@H](Cc2ccc(O)cc2)NC(=O)CC2(CCCCC2)SSC[C@@H](C(=O)N2CCC[C@H]2C(=O)N[C@@H](CCCN=C(N)N)C(=O)NCC(N)=O)NC(=O)[C@H](CC(N)=O)NC1=O`, the Effective dose in the assay filed under Rattus norvegicus [2] amounted to 26 nM/kg. Also, the Kb in the assay on Rattus norvegicus [4] is 339 nM; in the assay listed under Rattus norvegicus [5], 10.7 nM; in the assay listed under Rattus norvegicus [6] it was 45.7 nM; in the assay filed under Rattus norvegicus [8], 49 nM.

Consider `CC(C)[C@@H]1NC(=O)[C@H](Cc2ccccc2)NC(=O)CNC(=O)CC2(CCCCC2)SSC[C@@H](C(=O)N2CCC[C@H]2C(=O)N[C@@H](CCCN=C(N)N)C(=O)NCC(N)=O)NC(=O)[C@H](CC(N)=O)NC1=O` (GFVNCPRG-NH2; linker N-5 via X1), for which the Kb in the assay listed under Rattus norvegicus [6] was 2880 nM; in the assay filed under Rattus norvegicus [8] it was more than 20000 nM.

For `CC(C)[C@@H]1NC(=O)[C@H](Cc2ccccc2)NC(=O)[C@@H](Cc2ccccc2)NC(=O)CC2(CCCCC2)SSC[C@@H](C(=O)N2CCC[C@H]2C(=O)N[C@@H](CCCN=C(N)N)C(=O)NCC(N)=O)NC(=O)[C@H](CC(N)=O)NC1=O`, the Effective dose was determined as 0.67 nM/kg in the assay filed under Rattus norvegicus [1], 8.9 nM/kg in the assay filed under Rattus norvegicus [2] and 0.58 nM/kg in the assay listed under Rattus norvegicus [3]. Also, the Kb in the assay with Rattus norvegicus [4] was 120 nM; in the assay filed under Rattus norvegicus [5], 8.71 nM; in the assay filed under Rattus norvegicus [7] it was 8.51 nM.

In the assay listed under Rattus norvegicus [3], `CC(C)[C@@H]1NC(=O)[C@H](Cc2ccccc2)NC(=O)[C@@H](C)NC(=O)CC2(CCCCC2)SSC[C@@H](C(=O)N2CCC[C@H]2C(=O)N[C@@H](CCCN=C(N)N)C(=O)NCC(N)=O)NC(=O)[C@H](CC(N)=O)NC1=O` showed an Effective dose of 177 nM/kg. Further, the Kb was 1620 nM in the assay listed under Rattus norvegicus [5], 692 nM in the assay filed under Rattus norvegicus [6] and 9770 nM in the assay listed under Rattus norvegicus [8].

As to `CC(C)[C@@H]1NC(=O)[C@H](Cc2ccccc2)NC(=O)[C@@H](Cc2ccc(O)cc2)NC(=O)CC2(CCCCC2)SSC[C@@H](C(=O)N2CCC[C@H]2C(=O)N[C@@H](CCCN=C(N)N)C(=O)NCC(N)=O)NC(=O)[C@H](CC(N)=O)NC1=O`, the Effective dose in the assay filed under Rattus norvegicus [2] came out at 6.9 nM/kg. Further, the Kb with Rattus norvegicus [4] was 97.7 nM; in the assay filed under Rattus norvegicus [5], 3.89 nM; in the assay filed under Rattus norvegicus [6], 7.76 nM; in the assay listed under Rattus norvegicus [7], 30.9 nM; in the assay listed under Rattus norvegicus [8] it was 16.6 nM. In addition, the Selectivity in assay [9] and in [10] was 1 each time. Further, the ED ratio in assay [11] is 3.1; in [12] it was 0.13.

As for `CC(C)C[C@H]1NC(=O)CC2(CCCCC2)SSC[C@@H](C(=O)N2CCC[C@H]2C(=O)N[C@@H](CCCN=C(N)N)C(=O)NCC(N)=O)NC(=O)[C@H](CC(N)=O)NC(=O)[C@H](C(C)C)NC(=O)[C@H](Cc2ccccc2)NC1=O`, the Effective dose in the assay listed under Rattus norvegicus [1] came to 1.2 nM/kg; in the assay filed under Rattus norvegicus [2], 61 nM/kg; in the assay listed under Rattus norvegicus [3], 26 nM/kg. For the same compound, the Kb is 891 nM in the assay with Rattus norvegicus [4]; 355 nM in the assay filed under Rattus norvegicus [5]; 47.9 nM in the assay listed under Rattus norvegicus [6]; 16.2 nM in the assay filed under Rattus norvegicus [7]; 41.7 nM in the assay listed under Rattus norvegicus [8]. For the same compound, the Selectivity in assay [9] amounted to 16; in assay [10] it was 170. Besides, the ED ratio was 51 in assay [11] and 22 in assay [12].
